# ChEMBL document CHEMBL1122638, “8-Methoxypsoralen-nucleic acid photoreaction. Effect of methyl substitution on pyrone vs. furan photoaddition” (J Med Chem, 1984)
# Legend:
# Format in all cases: functional
# [1] = Furan monoadduct and diadduct distribution (products resulting from photoaddition with the nucleic acid poly (dA-dT)) after 10 min irradiation at 360 nm
# Outline: (§1)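 Alternating poly(dA-dT)·poly(dA-dT), 1 mg (1.5 µmol base pairs) in 1 mL 10 mM Tris pH 7.2, with 0.3 µmol tritiated psoralen added in 95% EtOH. Irradiated 10 min at 10 °C. Polymer ethanol-reprecipitated, then digested sequentially with DNase II (pH 5, 37 °C), phosphodiesterase II (pH 7) and alkaline phosphatase (pH 7.8-8.0). Adducts resolved by reverse-phase HPLC (water-methanol gradient, pH 2.2 phosphate), with A254 and ³H scintillation counting.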
# [2] = Total radioactivity after 10 min irradiation at 360 nm; outline: as §1
# [3] = Pyrone monoadduct distribution (product resulting from photoaddition with the nucleic acid poly (dA-dT)) after 10 min irradiation at 360 nm; outline: as §1
# [4] = Total radioactivity (pyrone monoadduct, furan monoadduct and diadduct resulting from photoaddition with the nucleic acid poly (dA-dT)) after 10 min irradiation at 360 nm; outline: as §1
Compound,Radioactivity [1] [%],Radioactivity [2] [%],Radioactivity [3] [%],Radioactivity [4] [%]
COc1c2oc(C)cc2cc2ccc(=O)oc12,73,90,17,
COc1c2occc2cc2c(C)cc(=O)oc12,94,96,2,
COc1c2occc2cc2ccc(=O)oc12,75,,19,94
COc1c2oc(C)cc2cc2c(C)cc(=O)oc12,94,96,2,
